Results as given in ChEMBL document CHEMBL1287728, “Potent and highly selective DP1 antagonists with 2,3,4,9-tetrahydro-1H-carbazole as pharmacophore” (Bioorg Med Chem Lett, 2010).

Legend:
Thromboxane A2 receptor = molecular target: T1, Thromboxane A2 receptor (Homo sapiens, UniProt P21731); assay: Antagonist activity at prostanoid TP receptor; type: functional
T1 sequence (P21731 whole entry): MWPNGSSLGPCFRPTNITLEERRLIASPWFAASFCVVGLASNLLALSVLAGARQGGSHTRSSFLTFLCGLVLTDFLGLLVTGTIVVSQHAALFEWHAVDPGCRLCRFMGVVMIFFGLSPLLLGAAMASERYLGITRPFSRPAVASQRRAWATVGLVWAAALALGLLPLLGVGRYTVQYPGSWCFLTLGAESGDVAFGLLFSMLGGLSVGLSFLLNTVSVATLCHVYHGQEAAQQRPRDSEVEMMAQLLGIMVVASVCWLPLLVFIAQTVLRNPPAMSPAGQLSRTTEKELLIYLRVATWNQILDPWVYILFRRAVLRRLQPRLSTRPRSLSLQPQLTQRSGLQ

[1] = molecular target: T2, Prostaglandin D2 receptor (Homo sapiens, UniProt Q13258); assay: Antagonist activity at prostanoid DP1 receptor; type: functional
T2 sequence (Q13258 whole entry): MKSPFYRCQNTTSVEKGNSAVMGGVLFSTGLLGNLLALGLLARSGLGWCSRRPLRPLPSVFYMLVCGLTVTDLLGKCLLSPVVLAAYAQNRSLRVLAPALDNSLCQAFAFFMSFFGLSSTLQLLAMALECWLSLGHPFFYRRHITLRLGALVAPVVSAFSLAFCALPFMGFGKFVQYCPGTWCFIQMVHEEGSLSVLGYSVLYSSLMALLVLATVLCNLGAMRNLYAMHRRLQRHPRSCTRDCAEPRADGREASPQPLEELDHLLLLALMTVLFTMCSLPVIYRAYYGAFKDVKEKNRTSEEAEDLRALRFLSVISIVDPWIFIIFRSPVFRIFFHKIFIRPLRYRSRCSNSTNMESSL

[2] = Chemical stability of compound in 0.01N HCl after 2 hrs; type: physicochemical; details: read-out: Stability
Outline: (§1)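 Compound incubated in 0.01 N HCl at 37 °C; percent of compound recovered after 2 h or 6 h.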

[3] = Chemical stability of compound in 0.01N HCl after 6 hrs; type: physicochemical; details: read-out: Stability; outline: as §1
[4] = molecular target: Prostaglandin F2-alpha receptor (Homo sapiens, UniProt P43088); assay: Binding affinity to prostanoid receptor FP receptor
Chain of Prostaglandin F2-alpha receptor (P43088 whole entry): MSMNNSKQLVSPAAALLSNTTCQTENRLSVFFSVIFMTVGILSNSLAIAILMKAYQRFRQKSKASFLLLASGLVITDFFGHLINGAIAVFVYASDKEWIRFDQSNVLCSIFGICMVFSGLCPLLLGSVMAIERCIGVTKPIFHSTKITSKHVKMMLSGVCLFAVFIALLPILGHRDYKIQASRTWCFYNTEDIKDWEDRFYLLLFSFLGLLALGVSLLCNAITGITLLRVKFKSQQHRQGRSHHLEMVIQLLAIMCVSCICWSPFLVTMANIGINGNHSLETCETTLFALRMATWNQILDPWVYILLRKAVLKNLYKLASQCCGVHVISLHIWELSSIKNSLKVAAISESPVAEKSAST

[5] = molecular target: Prostaglandin E2 receptor EP2 subtype (Homo sapiens, UniProt P43116); assay: Binding affinity to prostanoid receptor EP2 receptor
Chain of Prostaglandin E2 receptor EP2 subtype (P43116 whole entry): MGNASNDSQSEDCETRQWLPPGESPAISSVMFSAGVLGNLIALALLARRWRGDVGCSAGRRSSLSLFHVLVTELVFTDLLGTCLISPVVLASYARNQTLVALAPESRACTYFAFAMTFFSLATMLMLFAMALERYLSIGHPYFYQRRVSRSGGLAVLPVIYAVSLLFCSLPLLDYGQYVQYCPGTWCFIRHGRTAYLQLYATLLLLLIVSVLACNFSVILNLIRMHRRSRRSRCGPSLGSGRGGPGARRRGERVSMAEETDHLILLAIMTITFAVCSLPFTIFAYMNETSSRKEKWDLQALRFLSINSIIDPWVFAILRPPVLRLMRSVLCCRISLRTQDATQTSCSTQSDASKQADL

[6] = molecular target: T3, Prostaglandin E2 receptor EP1 subtype (Homo sapiens, UniProt P34995); assay: Binding affinity to prostanoid receptor EP1 receptor
T3 sequence (P34995 whole entry): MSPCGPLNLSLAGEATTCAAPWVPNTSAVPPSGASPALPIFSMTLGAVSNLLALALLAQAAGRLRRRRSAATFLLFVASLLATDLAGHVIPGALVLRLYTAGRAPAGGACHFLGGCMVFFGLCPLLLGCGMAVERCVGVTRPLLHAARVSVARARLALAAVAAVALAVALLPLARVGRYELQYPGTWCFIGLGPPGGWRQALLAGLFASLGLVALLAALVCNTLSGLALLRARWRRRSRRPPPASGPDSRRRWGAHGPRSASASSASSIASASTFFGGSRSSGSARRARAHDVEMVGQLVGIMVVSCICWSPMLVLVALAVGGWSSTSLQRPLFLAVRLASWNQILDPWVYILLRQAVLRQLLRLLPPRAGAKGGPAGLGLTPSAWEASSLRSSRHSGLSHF

[7] = molecular target: T4, Prostaglandin E2 receptor EP3 subtype (Homo sapiens, UniProt P43115); assay: Binding affinity to prostanoid receptor EP3 receptor
T4 sequence (P43115 whole entry): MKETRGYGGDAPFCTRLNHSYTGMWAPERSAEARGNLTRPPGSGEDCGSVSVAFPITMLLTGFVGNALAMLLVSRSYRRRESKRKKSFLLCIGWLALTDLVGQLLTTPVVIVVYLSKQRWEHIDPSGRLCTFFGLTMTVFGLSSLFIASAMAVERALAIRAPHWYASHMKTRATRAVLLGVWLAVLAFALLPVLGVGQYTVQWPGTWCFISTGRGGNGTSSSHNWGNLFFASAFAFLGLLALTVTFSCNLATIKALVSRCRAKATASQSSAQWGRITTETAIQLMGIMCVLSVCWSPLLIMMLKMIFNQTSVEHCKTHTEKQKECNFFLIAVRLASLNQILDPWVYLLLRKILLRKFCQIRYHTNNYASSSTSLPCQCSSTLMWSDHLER

Homo sapiens = species on record: Homo sapiens; assay: Selectivity ratio of IC50 for prostanoid DP1 receptor to IC50 for TP receptor in human platelet
Outline: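 Ratio of IC₅₀ values from two human platelet-rich plasma assays: PGD₂-induced cAMP accumulation (DP1) and U46619-induced platelet aggregation (TP).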

[8] = Selectivity ratio of Ki for prostanoid DP1 receptor to Ki for prostanoid EP3 receptor
[9] = molecular target: Prostaglandin E2 receptor EP4 subtype (Homo sapiens, UniProt P35408); assay: Binding affinity to prostanoid receptor EP4 receptor
Chain of Prostaglandin E2 receptor EP4 subtype (P35408 whole entry): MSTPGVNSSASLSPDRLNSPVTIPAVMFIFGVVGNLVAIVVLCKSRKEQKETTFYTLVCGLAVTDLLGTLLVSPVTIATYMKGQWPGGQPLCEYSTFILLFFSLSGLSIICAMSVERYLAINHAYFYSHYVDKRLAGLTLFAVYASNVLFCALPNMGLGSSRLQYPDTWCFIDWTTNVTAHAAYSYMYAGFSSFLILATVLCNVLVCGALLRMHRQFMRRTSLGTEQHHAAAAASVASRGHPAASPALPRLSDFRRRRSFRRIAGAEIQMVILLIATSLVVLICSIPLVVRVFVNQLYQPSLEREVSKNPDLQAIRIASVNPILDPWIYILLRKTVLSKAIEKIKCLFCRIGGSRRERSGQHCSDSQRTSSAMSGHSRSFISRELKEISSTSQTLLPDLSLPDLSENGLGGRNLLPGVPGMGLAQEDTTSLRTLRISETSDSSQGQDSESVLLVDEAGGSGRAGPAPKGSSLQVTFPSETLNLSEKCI

Prostacyclin receptor = Prostacyclin receptor (Homo sapiens, UniProt P43119); assay: Binding affinity to prostanoid receptor IP receptor
Chain of Prostacyclin receptor (P43119 whole entry): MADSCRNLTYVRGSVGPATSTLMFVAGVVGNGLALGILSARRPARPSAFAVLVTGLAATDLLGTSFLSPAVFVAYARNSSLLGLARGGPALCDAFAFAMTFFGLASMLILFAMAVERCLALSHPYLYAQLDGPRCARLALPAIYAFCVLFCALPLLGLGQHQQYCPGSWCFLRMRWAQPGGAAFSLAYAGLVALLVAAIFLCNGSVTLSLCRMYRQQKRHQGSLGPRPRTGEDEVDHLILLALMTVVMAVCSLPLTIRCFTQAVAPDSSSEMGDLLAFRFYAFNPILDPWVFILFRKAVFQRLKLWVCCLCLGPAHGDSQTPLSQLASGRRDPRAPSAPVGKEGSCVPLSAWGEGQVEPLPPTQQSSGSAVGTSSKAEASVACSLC

[10] = molecular target: T2, Prostaglandin D2 receptor; assay: Antagonist activity at prostanoid DP1 receptor in human platelet assessed as inhibition of PGD2 induced accumulation of cAMP; type: functional
Outline: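 Human platelet-rich plasma; cAMP accumulation induced by PGD₂, measured with antagonist present; IC₅₀ reported.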

Row | Ki (Thromboxane A2 receptor) [µM] | Ki [1] [µM] | Compound | also measured
1 | – | 0.012 | CC(c1ccc(Cl)cc1)n1c2c(c3cc(F)cc(S(C)(=O)=O)c31)CCCC2CC(=O)O (single isomer, unassigned; fast eluting) | –
2 | 0.1 | 0.00033 | C[C@@H](c1ccc(F)cc1)n1c2c(c3cc(F)cc(S(C)(=O)=O)c31)CCC[C@@H]2CC(=O)O | –
3 | 0.106 | 0.00038 | C[C@@H](c1ccc(Br)cc1)n1c2c(c3cc(F)cc(S(C)(=O)=O)c31)CCC[C@@H]2CC(=O)O | –
4 | 0.13 | 0.00036 | CS(=O)(=O)c1cc(F)cc2c3c(n([C@H](c4ccc(Cl)cc4)C(F)F)c12)[C@@H](CC(=O)O)CCC3 | –
5 | 0.138 | 0.00039 | CS(=O)(=O)c1cc(F)cc2c3c(n([C@@H](CF)c4ccc(Cl)cc4)c12)[C@@H](CC(=O)O)CCC3 | –
6 | – | 0.0013 | CC(c1ccc(Cl)cc1)n1c2c(c3cc(F)cc(S(C)(=O)=O)c31)CCCC2CC(=O)O (single isomer, unassigned; slow-eluting) | –

Continued, compound first:

Row | Compound | Ki (Thromboxane A2 receptor) [µM] | Ki [1] [µM] | also measured
7 | C[C@@H](c1ccc(C#N)cc1)n1c2c(c3cc(F)cc(S(C)(=O)=O)c31)CCC[C@@H]2CC(=O)O | 0.093 | 0.00051 | –
8 | C[C@@H](c1ccc(Cl)cc1)n1c2c(c3cc(F)cc(S(C)(=O)=O)c31)CCC[C@@H]2CC(=O)O | 0.184 | 0.00075 | remaining at 2 h [2]: 79%
9 | C[C@@H](c1ccc(S(C)(=O)=O)cc1)n1c2c(c3cc(F)cc(S(C)(=O)=O)c31)CCC[C@@H]2CC(=O)O | 1.48 | 0.0165 | –
10 | C[C@@H](c1ccc(Cl)c(Cl)c1)n1c2c(c3cc(F)cc(S(C)(=O)=O)c31)CCC[C@@H]2CC(=O)O | 0.112 | 0.00033 | –
11 | C[C@@H](c1ccccc1)n1c2c(c3cc(F)cc(S(C)(=O)=O)c31)CCC[C@@H]2CC(=O)O | 0.362 | 0.00036 | –
12 | C[C@@H](c1ccc(C(F)(F)F)cc1)n1c2c(c3cc(F)cc(S(C)(=O)=O)c31)CCC[C@@H]2CC(=O)O | 0.338 | 0.00043 | remaining at 6 h [3]: 99.6%; Ki [4]: 4.32 µM; Ki [5]: 2.27 µM; Ki [6]: 4.59 µM; Ki [7]: 0.83 µM; Ratio (Homo sapiens): 7760; Ratio [8]: 1900; Ki [9]: 6.61 µM; Ki (Prostacyclin receptor): 15.5 µM; IC50 [10]: 0.0025 µM
13 | C[C@@H](c1ccc(Cl)cc1F)n1c2c(c3cc(F)cc(S(C)(=O)=O)c31)CCC[C@@H]2CC(=O)O | 0.27 | 0.00041 | –
14 | CS(=O)(=O)c1cc(F)cc2c3c(n(Cc4ccc(Cl)cc4)c12)C(CC(=O)O)CCC3 (racemic) | 0.00251 | 0.00089 | –
15 | C[C@@H](c1cccc(Cl)c1)n1c2c(c3cc(F)cc(S(C)(=O)=O)c31)CCC[C@@H]2CC(=O)O | 0.292 | 0.00031 | –
16 | C[C@@H](c1ccc(Cl)c(F)c1)n1c2c(c3cc(F)cc(S(C)(=O)=O)c31)CCC[C@@H]2CC(=O)O | 0.2 | 0.00038 | –
